Measurements published in ChEMBL document CHEMBL2375313, “Synthesis, in vitro antitumor evaluation and DNA-binding study of novel tetrahydroquinolines and some derived tricyclic and tetracyclic ring systems” (Eur J Med Chem, 2013).

Assays:
Type in all cases: functional
[1] = tested on: CCRF-CEM; assay: Cytotoxicity against human CCRF-CEM cells assessed as growth inhibition at 10 uM after 48 hrs by sulphorhodamine B assay; conditions: read-out: GI
How it was run: (§1)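 NCI-60 one-dose screen per the NCI Drug Evaluation Branch protocol. Cells given a single 10 µM concentration with 48 h continuous exposure. Growth estimated by sulphorhodamine B protein assay. Result expressed as percentage growth inhibition relative to untreated growth.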

[2] = tested on: HOP-92; assay: Cytotoxicity against human HOP92 cells assessed as growth inhibition at 10 uM after 48 hrs by sulphorhodamine B assay; conditions: HOP-92, 48 h, read-out: GI; how it was run: as §1
[3] = tested on: SK-OV-3; assay: Cytotoxicity against human SKOV3 cells assessed as growth inhibition at 10 uM after 48 hrs by sulphorhodamine B assay; conditions: SK-OV-3, 48 h, read-out: GI; how it was run: as §1
[4] = tested on: SK-MEL-2; assay: Cytotoxicity against human SK-MEL-2 cells assessed as growth inhibition at 10 uM after 48 hrs by sulphorhodamine B assay; conditions: SK-MEL-2, 48 h, read-out: GI; how it was run: as §1
[5] = tested on: SNB-75; assay: Cytotoxicity against human SNB75 cells assessed as growth inhibition at 10 uM after 48 hrs by sulphorhodamine B assay; conditions: SNB-75, 48 h, read-out: GI; how it was run: as §1
[6] = tested on: MDA-MB-435; assay: Cytotoxicity against human MDA-MB-435 cells assessed as growth inhibition at 10 uM after 48 hrs by sulphorhodamine B assay; conditions: MDA-MB-435, 48 h, read-out: GI; how it was run: as §1
[7] = tested on: A498; assay: Cytotoxicity against human A498 cells assessed as growth inhibition at 10 uM after 48 hrs by sulphorhodamine B assay; conditions: A498, 48 h, read-out: GI; how it was run: as §1
[8] = tested on: HCT-15; assay: Cytotoxicity against human HCT15 cells assessed as growth inhibition at 10 uM after 48 hrs by sulphorhodamine B assay; conditions: HCT-15, 48 h, read-out: GI; how it was run: as §1
[9] = tested on: HL-60(TB); assay: Cytotoxicity against human HL-60(TB) cells assessed as growth inhibition at 10 uM after 48 hrs by sulphorhodamine B assay; conditions: HL-60, 48 h, read-out: GI
How it was run: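 NCI-60 one-dose primary screen run to the Drug Evaluation Branch protocol. Cells are exposed to a single 10 µM concentration for 48 h continuously, and growth is read by SRB protein assay. Data are reported as percent growth of treated cells, expressed as % growth inhibition.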

[10] = tested on: UACC-62; assay: Cytotoxicity against human UACC62 cells assessed as growth inhibition at 10 uM after 48 hrs by sulphorhodamine B assay; conditions: UACC-62, 48 h, read-out: GI; how it was run: as §1
[11] = Cytotoxicity against human EKVX cells assessed as growth inhibition at 10 uM after 48 hrs by sulphorhodamine B assay; conditions: read-out: GI; how it was run: as §1
[12] = tested on: PC-3; assay: Cytotoxicity against human PC3 cells assessed as growth inhibition at 10 uM after 48 hrs by sulphorhodamine B assay; conditions: PC-3, 48 h, read-out: GI; how it was run: as §1
[13] = tested on: SNB-19; assay: Cytotoxicity against human SNB19 cells assessed as growth inhibition at 10 uM after 48 hrs by sulphorhodamine B assay; conditions: SNB-19, 48 h, read-out: GI; how it was run: as §1
[14] = tested on: CAKI-1; assay: Cytotoxicity against human Caki1 cells assessed as growth inhibition at 10 uM after 48 hrs by sulphorhodamine B assay; conditions: CAKI-1, 48 h, read-out: GI; how it was run: as §1
[15] = tested on: OVCAR-4; assay: Cytotoxicity against human OVCAR4 cells assessed as growth inhibition at 10 uM after 48 hrs by sulphorhodamine B assay; conditions: OVCAR-4, 48 h, read-out: GI; how it was run: as §1
[16] = tested on: MOLT-4; assay: Cytotoxicity against human MOLT4 cells assessed as growth inhibition at 10 uM after 48 hrs by sulphorhodamine B assay; conditions: MOLT-4, 48 h, read-out: GI; how it was run: as §1
[17] = tested on: Hs-578T; assay: Cytotoxicity against human Hs578T cells assessed as growth inhibition at 10 uM after 48 hrs by sulphorhodamine B assay; conditions: read-out: GI; how it was run: as §1
[18] = tested on: SF-268; assay: Cytotoxicity against human SF268 cells assessed as growth inhibition at 10 uM after 48 hrs by sulphorhodamine B assay; conditions: SF-268, 48 h, read-out: GI; how it was run: as §1
[19] = tested on: LOX IMVI; assay: Cytotoxicity against human LOXIMVI cells assessed as growth inhibition at 10 uM after 48 hrs by sulphorhodamine B assay; conditions: read-out: GI; how it was run: as §1
[20] = tested on: U-251; assay: Cytotoxicity against human U251 cells assessed as growth inhibition at 10 uM after 48 hrs by sulphorhodamine B assay; conditions: U-251, 48 h, read-out: GI; how it was run: as §1
[21] = tested on: RXF 393; assay: Cytotoxicity against human RXF393 cells assessed as growth inhibition at 10 uM after 48 hrs by sulphorhodamine B assay; conditions: RXF 393, 48 h, read-out: GI; how it was run: as §1
[22] = tested on: A549; assay: Cytotoxicity against human A549 cells assessed as growth inhibition at 10 uM after 48 hrs by sulphorhodamine B assay; conditions: A549, 48 h, read-out: GI; how it was run: as §1
[23] = tested on: HCT-116; assay: Cytotoxicity against human HCT116 cells assessed as growth inhibition at 10 uM after 48 hrs by sulphorhodamine B assay; conditions: HCT-116, 48 h, read-out: GI; how it was run: as §1
[24] = tested on: M14; assay: Cytotoxicity against human M14 cells assessed as growth inhibition at 10 uM after 48 hrs by sulphorhodamine B assay; conditions: M14, 48 h, read-out: GI; how it was run: as §1
[25] = tested on: SR; assay: Cytotoxicity against human SR cells assessed as growth inhibition at 10 uM after 48 hrs by sulphorhodamine B assay; conditions: read-out: GI; how it was run: as §1
[26] = tested on: HT-29; assay: Cytotoxicity against human HT-29 cells assessed as growth inhibition at 10 uM after 48 hrs by sulphorhodamine B assay; conditions: HT-29, 48 h, read-out: GI; how it was run: as §1
[27] = tested on: MDA-MB-468; assay: Cytotoxicity against human MDA-MB-468 cells assessed as growth inhibition at 10 uM after 48 hrs by sulphorhodamine B assay; conditions: MDA-MB-468, 48 h, read-out: GI; how it was run: as §1
[28] = tested on: IGROV-1; assay: Cytotoxicity against human IGROV1 cells assessed as growth inhibition at 10 uM after 48 hrs by sulphorhodamine B assay; conditions: IGROV-1, 48 h, read-out: GI; how it was run: as §1
[29] = tested on: SK-MEL-5; assay: Cytotoxicity against human SK-MEL-5 cells assessed as growth inhibition at 10 uM after 48 hrs by sulphorhodamine B assay; conditions: SK-MEL-5, 48 h, read-out: GI; how it was run: as §1
[30] = tested on: DU-145; assay: Cytotoxicity against human DU145 cells assessed as growth inhibition at 10 uM after 48 hrs by sulphorhodamine B assay; conditions: DU-145, 48 h, read-out: GI; how it was run: as §1
[31] = tested on: T47D; assay: Cytotoxicity against human T47D cells assessed as growth inhibition at 10 uM after 48 hrs by sulphorhodamine B assay; conditions: read-out: GI; how it was run: as §1
[32] = tested on: NCI/ADR-RES; assay: Cytotoxicity against human NCI/ADR-RES cells assessed as growth inhibition at 10 uM after 48 hrs by sulphorhodamine B assay; conditions: read-out: GI; how it was run: as §1
[33] = tested on: MCF7; assay: Cytotoxicity against human MCF7 cells assessed as growth inhibition at 10 uM after 48 hrs by sulphorhodamine B assay; conditions: MCF7, 48 h, read-out: GI; how it was run: as §1
[34] = tested on: NCI-H522; assay: Cytotoxicity against human NCI-H522 cells assessed as growth inhibition at 10 uM after 48 hrs by sulphorhodamine B assay; conditions: NCI-H522, 48 h, read-out: GI; how it was run: as §1
[35] = tested on: OVCAR-5; assay: Cytotoxicity against human OVCAR5 cells assessed as growth inhibition at 10 uM after 48 hrs by sulphorhodamine B assay; conditions: OVCAR-5, 48 h, read-out: GI; how it was run: as §1
[36] = tested on: NCI-H23; assay: Cytotoxicity against human NCI-H23 cells assessed as growth inhibition at 10 uM after 48 hrs by sulphorhodamine B assay; conditions: NCI-H23, 48 h, read-out: GI; how it was run: as §1
[37] = tested on: RPMI-8226; assay: Cytotoxicity against human RPMI8226 cells assessed as growth inhibition at 10 uM after 48 hrs by sulphorhodamine B assay; conditions: RPMI-8226, 48 h, read-out: GI; how it was run: as §1
[38] = tested on: UO-31; assay: Cytotoxicity against human UO31 cells assessed as growth inhibition at 10 uM after 48 hrs by sulphorhodamine B assay; conditions: UO-31, 48 h, read-out: GI; how it was run: as §1
[39] = tested on: K562; assay: Cytotoxicity against human K562 cells assessed as growth inhibition at 10 uM after 48 hrs by sulphorhodamine B assay; conditions: K562, 48 h, read-out: GI; how it was run: as §1
[40] = tested on: SF-295; assay: Cytotoxicity against human SF295 cells assessed as growth inhibition at 10 uM after 48 hrs by sulphorhodamine B assay; conditions: SF-295, 48 h, read-out: GI; how it was run: as §1
[41] = tested on: ACHN; assay: Cytotoxicity against human ACHN cells assessed as growth inhibition at 10 uM after 48 hrs by sulphorhodamine B assay; conditions: read-out: GI; how it was run: as §1

Work on `CC1CCCc2c1nc(NC(=S)NC(=O)c1ccccc1)c(C#N)c2-c1ccc(Cl)cc1` (stereo unspecified) yielded an inhibition of growth at 10 µM [1] of 27.6%, an inhibition of growth at 10 µM [2] of 38.2% and an inhibition of growth at 10 µM [3] of 20%. For the same compound, the inhibition of growth at 10 µM [4] was 10.3%, the inhibition of growth at 10 µM [5] was 15.7% and the inhibition of growth at 10 µM [6] was < 10%. For the same compound, the inhibition of growth at 10 µM [7] was 39%, the inhibition of growth at 10 µM [8] was 11.6% and the inhibition of growth at 10 µM [9] was 30%. It also gave an inhibition of growth at 10 µM [10] of 25.3%, an inhibition of growth at 10 µM [11] of 16.7% and an inhibition of growth at 10 µM [12] of 20.3%. The inhibition of growth at 10 µM [13] was 14.1%, the inhibition of growth at 10 µM [14] was 22.5% and the inhibition of growth at 10 µM [15] was 21.4%. For the same compound, the inhibition of growth at 10 µM [16] was 31%, the inhibition of growth at 10 µM [17] was 13.8% and the inhibition of growth at 10 µM [18] was < 10%. For the same compound, the inhibition of growth at 10 µM [19] was 11.1%, the inhibition of growth at 10 µM [20] was 20% and the inhibition of growth at 10 µM [21] was < 10%. For the same compound, the inhibition of growth at 10 µM [22] was 16%, the inhibition of growth at 10 µM [23] was 20% and the inhibition of growth at 10 µM [24] was < 10%. The inhibition of growth at 10 µM [25] was < 10%, the inhibition of growth at 10 µM [26] was < 10% and the inhibition of growth at 10 µM [27] was 14.5%. For the same compound, the inhibition of growth at 10 µM [28] was 32%, the inhibition of growth at 10 µM [29] was 17.7% and the inhibition of growth at 10 µM [30] was < 10%. The inhibition of growth at 10 µM [31] was 38.8%, the inhibition of growth at 10 µM [32] was < 10% and the inhibition of growth at 10 µM [33] was 12.1%. The inhibition of growth at 10 µM [34] was 27.5%, the inhibition of growth at 10 µM [35] was < 10% and the inhibition of growth at 10 µM [36] was 10%. It also gave an inhibition of growth at 10 µM [37] of 55%, an inhibition of growth at 10 µM [38] of 33.2% and an inhibition of growth at 10 µM [39] of 36.3%. For the same compound, the inhibition of growth at 10 µM [40] was 17.2% and the inhibition of growth at 10 µM [41] was 14%.
